M1 antagonist – antagonists of rat M1 muscarinic receptor. CHO-M1 cells, Fluo-4 calcium, ACh EC80 antagonist mode; stronger effect = lower value. AID 628. B-score at 10 µM. P08482. actives 3.4% (n = 64,000);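 active = calcium fluorescence response, raw or row-and-column corrected B-score, differing from the plate sample mean either way at a set confidence level, mostly lower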
RORA act – activates the human nuclear receptor RORA. P35398. CHO-K1 Gal4-RORA LBD luciferase reporter, luminescence; percent increase over mock-subtracted basal signal. activation, % at 10 µM. actives 1.5% (n = 65,000). AID 560;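 active = activation above the mean of all tested compounds plus 3 SD, cut at about 49% in these data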;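 also: 0% = DMSO-treated RORA cells and 100% = added signal equal to DMSO minus mock-transfected cells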
mHtt clearance – mutant huntingtin protein clearance; HeLa Exon1htt(103Q)mCFP, aggregate imaging; zero = plate's median compound well; inhibition, % at 1.5 µM; actives 0.42% (n = 47,000); AID 853;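 active = inhibition of aggregate fluorescence above about 70%, also judged a hit by eye on the cell image, limit read from the data, passing the limit was not always enough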;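 also: cells exposed to compound for three days before fixation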
SF1 activator – activators of human nuclear receptor SF-1; actives 1.9% (n = 65,000); activation, % at 10 µM; CHO-K1 Gal4-SF-1 LBD luciferase reporter; % increase over DMSO SF-1-specific signal; AID 522;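 active = activation above the mean activation of all tested compounds plus 3 SD, cut at about 50% in these data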
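Material: CHO-K1 cells with Gal4–hSF-1 LBD chimera plus Gal4-driven luciferase / Input: 4,000 CHO-K1 cells per well / Incubation: compound exposure 20 h at 37 °C / Signal: luminescence read 15 min after SteadyLite luciferase reagent, after room-temperature equilibration / Read-out: percent activation versus DMSO / Benchmarks: DMSO negative control and −SF1 background wells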
M1 ag – activates the M1 muscarinic receptor | CHO-M1 cells, Fluo-4 calcium fluorescence, agonist mode; stronger effect = higher value | actives 3% (n = 64,000) | B-score at 10 µM;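 active = fluorescence rise, raw or as B-score row- and column-corrected plate score, outside the 99.7% band of its plate's samples, either direction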
D1 mod – allosteric modulators of human D1 dopamine receptor; HEK293 D1, CRE-luciferase, dopamine EC30 potentiation; actives deviate in either direction; AID 641; B-score at 10 µM; actives 5.9% (n = 58,000);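 active = luminescence count or its row- and column-corrected plate score outside the 99.7% band of the plate's sample wells, on either side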
Target sequence (P21728 whole entry, looked up): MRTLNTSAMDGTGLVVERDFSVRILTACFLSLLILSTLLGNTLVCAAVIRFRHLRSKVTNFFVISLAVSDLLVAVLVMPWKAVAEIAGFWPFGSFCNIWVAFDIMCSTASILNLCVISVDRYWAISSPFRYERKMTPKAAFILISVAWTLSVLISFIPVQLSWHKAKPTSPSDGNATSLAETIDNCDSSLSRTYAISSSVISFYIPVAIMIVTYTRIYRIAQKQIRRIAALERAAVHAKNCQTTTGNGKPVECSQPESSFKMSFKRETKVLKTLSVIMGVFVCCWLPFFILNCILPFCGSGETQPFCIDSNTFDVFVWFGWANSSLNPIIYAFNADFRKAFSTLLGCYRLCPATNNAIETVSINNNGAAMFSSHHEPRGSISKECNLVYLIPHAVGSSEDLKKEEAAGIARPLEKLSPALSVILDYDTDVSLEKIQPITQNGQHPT
An asterisk follows results filed as active; nt = not tested or not shown. In the library only some 11% were active in any assay of this set; here they are far more common.

SMILES	M1 antagonist	RORA act	mHtt clearance	SF1 activator	M1 ag	D1 mod
Cc1ccc(C2CC(=O)N(c3ccc(F)cc3)C3=C2C(=O)CCC3)cc1 (centres undefined)	nt	nt	79*	nt	nt	nt
Cc1nc(SCC(=O)O)c2oc3ccccc3c2n1	0.046	-4	nt	20	-0.57	1.4
COc1ccc(Cc2nnc(NC(=O)c3cccs3)s2)cc1	0.4	51*	nt	15	-0.0067	0.094
Cn1c(-c2ccc(F)cc2)cnc1NCc1ccccc1	-0.79	9	nt	9	0.16	-3.4*
CC#CCCCC(=O)Nc1ccc(C(=O)O)cc1	-0.92	-4	-69	2	-1.4	-3.1*
O=C(CSc1nnnn1-c1cccc2c1CCCC2)N1CCCC1	nt	nt	-28	nt	nt	nt
Cc1ccc2cc(C(c3nnnn3C(C)(C)C)N3CCCC3)c(=O)[nH]c2c1C (centres undefined)	0.54	2	nt	4	-0.57	0.18
O=S(=O)(CCn1cccc1)CCn1cccc1	2.2*	2	61	-2	-0.52	0.14
CC(Oc1ccc(Cl)cc1Cl)C(=O)Nc1ccc(N2CCN(C)CC2)cc1 (centres undefined)	-2.1	6	11	-22	1.3	-4.8*
O=C1c2ccccc2N(Cc2ccc(Cl)cc2)C2=NCCN12	0.72	-21	nt	-13	-0.032	11*
COC(=O)C1=CN(C)C=C(C(=O)OC)C1c1ccsc1	0.89	7	nt	-5	-0.071	nt
COc1cccc(C(=O)Nc2cnc(NC(=O)c3ccco3)cc2C)c1	-0.075	14	8	16	-0.015	-0.29
c1csc(CSc2nc3ccccc3s2)c1	-0.48	45	nt	52*	0.25	-0.41
CCOC(=O)c1c(C)c(C(=O)N(C)C2CCCCC2)c(C)n1C	0.6	18	nt	9	0.42	-1.2
Cn1c(=O)c2c(nc(Sc3ncccn3)n2Cc2ccc(Cl)cc2)n(C)c1=O	0.2	-3	-213	-2	-0.99	-0.39
O=C(CNC(=O)c1cccs1)NCCN1CCN(c2ccccc2F)CC1	0.37	-6	nt	2	-0.11	-3.6*
Cc1sc(NC(=O)c2cccs2)nc1-c1ccccc1	0.0094	17	nt	46	-0.033	-0.3
O=C(CSCc1ccccc1)Nc1nccs1	-0.15	-5	-22	-5	-0.21	0.56
COc1ccc2nc(SCC(=O)NC(C)(C)C)[nH]c2c1	-0.014	15	nt	13	-0.17	-2.1*
CN(C)c1ccc(NC(=O)Oc2ccccc2)cc1	nt	nt	-3	nt	nt	nt
COc1ccc(NC(=O)NCCCN2CCN(c3cc(C)ccc3C)CC2)cc1	-0.29	-22	nt	-49	-0.93	-6.1*
O=C(Nc1ccc2c(c1)oc1ccccc12)c1cccnc1	-0.54	38	-39	55*	-0.52	-0.32
Cc1ccccc1Cn1ccc(NC(=O)c2onc(C)c2Cl)n1	-0.41	87*	nt	11	-0.1	-0.53
Cc1nn(C(C)c2n[nH]c(=S)n2-c2cccc(Cl)c2)c(C)c1[N+](=O)[O-] (centres undefined)	nt	nt	6	nt	nt	nt
CCNc1nc(NCC)nc(C(=O)OCCO)n1	nt	nt	14	nt	nt	nt
SMILES	M1 antagonist	RORA act	mHtt clearance	SF1 activator	M1 ag	D1 mod
CC(=O)Oc1ccc(-c2nc(-c3cccnc3)no2)cc1	0.25	53*	-36	28	0.45	-2.4
Cc1nc(SCC(=O)NCc2ccco2)c2c3c(sc2n1)CCCC3	0.0085	3	40	-12	0.043	nt
c1ccc(-n2ncc3c(NC4CCCCCC4)ncnc32)cc1	0.027	77*	nt	91*	0.96	-1.8
CCOC(=O)C1=C(C)NC(=O)NC1c1cccnc1 (centres undefined)	0.45	-10	nt	24	-0.6	-7.8*
CCOC(=O)C(NC(=O)N1CCCCC1)(c1ccccc1)C(F)(F)F (centres undefined)	0.23	-19	15	8	0.88	0.16
CC(C)(C)c1ccc(OCc2nc(-c3ccccn3)no2)c(Br)c1	-0.054	67*	-34	71*	-0.14	-3.1
COc1ccc(-c2ccc(-c3nnc(-c4ccncc4)o3)cc2)cc1	0.1	-9	nt	-11	0.22	0.95
O=C(COc1ccccc1)Nc1ccc(-c2nnc(-c3ccco3)o2)cc1	-0.21	49	-18	66*	0.19	-0.23

Assay outcomes (PubChem)
